Only some compounds are listed: those with a hit (about 5.7% of all), similar ones and a draw of the others.
CSC inhib: cancer stem cell inhibition; cancer stem cell-like cells viability, luminescence; inhibition, % at 7.5 µM; 300,000 tested, 1.1% active; in the data active = inhibition above about 75%; inconclusive = no clear call, values can overlap the other calls; tested in HMLE shEcad cells
Mdm2 MdmX PPI: inhibitors of human Mdm2/MdmX interaction; O15151+Q00987; SaOS-2 split-luciferase Mdm2/MdmX complementation, luminescence; inhibition, % at 8 µM; 330,000 tested, 3% active;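 active = inhibition of at least 50% at 8 µM in the primary screen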
Target sequence (O15151 whole entry, looked up): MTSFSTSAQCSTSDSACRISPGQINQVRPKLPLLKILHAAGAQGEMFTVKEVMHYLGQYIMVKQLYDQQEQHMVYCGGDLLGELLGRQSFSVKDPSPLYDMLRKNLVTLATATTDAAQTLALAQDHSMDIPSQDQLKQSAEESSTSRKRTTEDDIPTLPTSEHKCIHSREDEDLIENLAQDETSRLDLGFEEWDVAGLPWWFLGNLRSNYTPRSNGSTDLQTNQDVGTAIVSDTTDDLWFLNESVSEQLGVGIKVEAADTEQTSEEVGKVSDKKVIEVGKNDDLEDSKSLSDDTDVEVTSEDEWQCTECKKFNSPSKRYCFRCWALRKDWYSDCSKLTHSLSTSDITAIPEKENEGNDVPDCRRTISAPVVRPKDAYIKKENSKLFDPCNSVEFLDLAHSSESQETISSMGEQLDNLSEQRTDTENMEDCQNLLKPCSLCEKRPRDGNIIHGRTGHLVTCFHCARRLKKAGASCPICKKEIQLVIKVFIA
Target sequence (Q00987 whole entry, looked up): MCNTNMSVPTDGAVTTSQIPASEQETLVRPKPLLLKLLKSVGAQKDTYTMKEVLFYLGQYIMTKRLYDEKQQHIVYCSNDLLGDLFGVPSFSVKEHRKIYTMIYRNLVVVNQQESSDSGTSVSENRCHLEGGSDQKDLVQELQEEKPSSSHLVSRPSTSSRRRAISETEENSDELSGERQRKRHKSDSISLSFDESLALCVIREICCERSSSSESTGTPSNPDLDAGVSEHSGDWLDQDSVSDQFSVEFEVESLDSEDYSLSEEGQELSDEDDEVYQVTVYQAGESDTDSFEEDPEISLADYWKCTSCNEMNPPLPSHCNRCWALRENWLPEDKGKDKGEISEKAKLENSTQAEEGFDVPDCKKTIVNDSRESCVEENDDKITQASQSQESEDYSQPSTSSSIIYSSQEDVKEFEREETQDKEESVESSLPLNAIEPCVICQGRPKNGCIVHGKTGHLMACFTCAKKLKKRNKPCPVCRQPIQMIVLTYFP
T cruzi inh: T. cruzi replication inhibition. T. cruzi beta-gal in NIH3T3, luminescence, 90 h. inhibition, % (concentration not given with the values). 300,000 tested, 1.4% active. AID 1885;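 active = mean inhibition across valid replicates above about 55%, limit read from the data; inconclusive = mean below that limit but half or more replicates reach it; inactive = mean below it, under half of replicates reach it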;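 note: signal also drops with host cell toxicity which is not excluded here; 0% = plate median of DMSO wells and 100% = zero luminescence signal; higher percent means less beta-gal luminescence so fewer parasites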
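Incubation – ≥90 h infection period, 3 h prior cell attachment · System – NIH/3T3 fibroblasts plus reporter T. cruzi · Doses – compound pinned at 50 nL/well, DMSO · Read-out basis – percent inhibition of parasite-derived β-gal signal · Signal – luminescent β-galactosidase signal after 60 min lysis · Also added – 5000 T. cruzi trypomastigotes/well · Medium – Low-serum DMEM with 2% FBS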
Calb FLC: C. albicans growth modulation with fluconazole | AID 1979 | C. albicans CaCi-2 (fluconazole-resistant clinical isolate) + fluconazole, Alamar Blue growth, 48 h | 300,000 tested, 0.57% active | growth inhibition, % (concentration not given with the values);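 active = growth inhibition above about 58% in most replicates, limit read from the data, passing the limit was not always enough; inconclusive = exactly half the replicates above a set limit; inactive = most replicates below a set limit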;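 note: all wells also contain fluconazole at 8 µg/ml as a sub-toxic cotreatment; 0% = median of DMSO wells and 100% = median of geldanamycin control wells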
SKKanGAS inh: blocks kanamycin growth of S. pyogenes SKKanGAS strain; BacTiter-Glo, 6 h; inhibition, % at 7.5 µM; 300,000 tested, 1.3% active;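 active = mean replicate score, as percent of positive control median, at least 50; inconclusive = mean below 50 but one replicate at or above 50; inactive = mean and every replicate below 50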;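 note: strain carries kanamycin resistance gene driven by streptokinase promoter and grows in 40 µg/ml kanamycin; loss of luminescence reflects streptokinase promoter inhibition or plain growth inhibition; 0% = median of DMSO wells and 100% = positive control at its reference dose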
Beta apoptosis: beta cell apoptosis inhibition; AID 435005; protection from apoptosis, % (concentration not given with the values); INS-1E cytokine-induced death, ATP luminescence, 48 h; percent of positive-control rescue, neutral wells zero; 300,000 tested, 0.8% active;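 active = Every replicate reaches about 75%, or at least half do and their mean reaches it too, limit read from the data; inconclusive = At least half of replicates reach the limit but their mean does not; inactive = Under half of replicates reach the limit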;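 note: 0% = cytokine-treated negative control wells and 100% = positive control rescue; higher means more ATP so stronger rescue from cytokine killing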
Mdm2 MdmX conf: human Mdm2/MdmX binding inhibition, confirmed; shares compounds with Mdm2 MdmX PPI; luminescent assay; 10,000 tested, 55% active; inhibition, % at 8 µM; in the data active = inhibition above about 40%
Full FLuc ctr: counter-screen for Mdm2/MdmX inhibitors: full-length luciferase | shares compounds with Mdm2 MdmX PPI | SaOS-2 full-length luciferase counterscreen, luminescence | inhibition, % at 8 µM | 6,200 tested, 77% active | AID 504607;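 active = mean inhibition at 8 µM reaching about 37%, which flags the compound as non-specific, limit read from the data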;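 note: p53-null SaOS-2 cells with luciferase driven by a doxycycline-inducible promoter; compound on cells about two nights before reading with doxycycline added after day one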
The depositor's hits bear a star.

For Cc1nc(Nc2ccc(C(=O)O)cc2)nc(Nc2ccc(C(=O)O)cc2)c1[N+](=O)[O-] the results were CSC inhib -9, Mdm2 MdmX PPI -3, T cruzi inh -12, Calb FLC 17, SKKanGAS inh 32 and Beta apoptosis -7.
For COc1ccc(C(CCN2CCCC2)c2c(OC)cc(OC)c3c(-c4ccccc4)cc(=O)oc23)cc1 (stereo not given) the results were CSC inhib 3, Mdm2 MdmX PPI 38, T cruzi inh 34, Calb FLC -21, SKKanGAS inh 20 and Beta apoptosis 4.
CC(=O)N1CCN(CC(C)(C)NS(=O)(=O)c2ccccc2)CC1 was read as CSC inhib -5, Mdm2 MdmX PPI -10 and Beta apoptosis -4.
Screening O=C(CCNC(=O)c1ccco1)Nc1ccc(N2CCOCC2)cc1 returned CSC inhib -18, Mdm2 MdmX PPI -3, T cruzi inh -5, Calb FLC 12, SKKanGAS inh 2 and Beta apoptosis -1.
Screening Cc1cc(C(=O)CCl)c(C)n1CCc1ccccc1 returned CSC inhib 24, Mdm2 MdmX PPI 74*, T cruzi inh -20, Calb FLC -27, SKKanGAS inh -2, Beta apoptosis 12, Mdm2 MdmX conf 43* and Full FLuc ctr 71*.
CCc1cc2cc(C(=O)Nc3ccc(F)cc3)sc2s1 was read as CSC inhib -1, Mdm2 MdmX PPI -31, T cruzi inh -7, Calb FLC -26, SKKanGAS inh 5 and Beta apoptosis 2.
For CCN(CC)CCCNC(=O)c1ccc2c(Cl)c3c(nc2c1)CCCC3 the results were CSC inhib 50, Mdm2 MdmX PPI 84*, T cruzi inh 21, Calb FLC inconclusive, SKKanGAS inh -1, Beta apoptosis 3, Mdm2 MdmX conf 49* and Full FLuc ctr 31.
`COC(=O)c1ccc(/C=C/C(=O)c2ccc(OC)c(OC)c2)cc1` gave Mdm2 MdmX PPI 13, T cruzi inh 20, Calb FLC -16, SKKanGAS inh 5 and Beta apoptosis -3.
COc1cc(/C=C/C(=O)N2CCN(C(=O)/C=C/c3cc(OC)c(OC)c(OC)c3)CC2)cc(OC)c1OC was read as CSC inhib -6, Mdm2 MdmX PPI 64*, T cruzi inh 0, Calb FLC 17, SKKanGAS inh 7, Beta apoptosis 2 and Mdm2 MdmX conf 13.
`COc1ccccc1N(CC(=O)Nc1cc(C)on1)S(=O)(=O)c1cccc(C(F)(F)F)c1` gave Mdm2 MdmX PPI 7 and Beta apoptosis 4.
`CCOC(=O)N1CCN(S(=O)(=O)c2ccc(C(=O)NNc3nc4cc(C)cc(C)c4s3)cc2)CC1` gave CSC inhib 103*, Mdm2 MdmX PPI 79*, T cruzi inh 49, Calb FLC -1, SKKanGAS inh 23, Beta apoptosis 84*, Mdm2 MdmX conf 46* and Full FLuc ctr 47*.
`COc1ccc(S(=O)(=O)N2CCOCC2)cc1NC(=O)CCCOc1ccccc1` gave CSC inhib -7, Mdm2 MdmX PPI -20 and Beta apoptosis -16.
Screening CCN1CCN(Cc2ccc(NC(=O)c3ccc(C)c(NC(=O)c4c[nH]c5cc(C(F)(F)F)ccc5c4=O)c3)cc2C(F)(F)F)CC1 returned CSC inhib 105*, Mdm2 MdmX PPI 100*, T cruzi inh 46, Calb FLC 12, SKKanGAS inh 92*, Beta apoptosis 99*, Mdm2 MdmX conf 100* and Full FLuc ctr 52*.
Screening COc1ccc(S(=O)(=O)Nc2ccc3c(c2)C(=O)N([C@H](C)CO)C[C@H](C)[C@H](CN(C)Cc2ccc(C(=O)O)cc2)O3)cc1 returned CSC inhib -5, Mdm2 MdmX PPI -9 and Beta apoptosis -4.
Screening Cc1ncc(CO)c2cc(C(=O)Nc3cccc(F)c3)c(=Nc3cccc(C(N)=O)c3)oc12 returned CSC inhib 3, Mdm2 MdmX PPI 23, T cruzi inh -8, Calb FLC -1, SKKanGAS inh 21 and Beta apoptosis 13.
`CCOC(=O)CC(=O)Nc1ncnc2c1C(c1ccccc1)c1c(ccc3ccccc13)O2` (stereo not given) gave Mdm2 MdmX PPI 46 and Beta apoptosis 2.
Screening COc1ccc(CNc2cc(C)nc3ccc(OC)cc23)cc1 returned CSC inhib -5, Mdm2 MdmX PPI 52*, T cruzi inh 53, Calb FLC -1, SKKanGAS inh -3, Beta apoptosis 18 and Mdm2 MdmX conf 28.
CN[C@H]1CCc2cc(OC)c(OC)c(OC)c2-c2ccc(OC)c(=O)cc21 was read as CSC inhib 46, Mdm2 MdmX PPI 68*, T cruzi inh 1, Calb FLC -4, SKKanGAS inh 0, Beta apoptosis 60, Mdm2 MdmX conf 56* and Full FLuc ctr 104*.
For Cc1ccc(S(=O)(=O)N2C(=O)/C(=C3\SC(=S)NC3=O)c3ccccc32)cc1 the results were CSC inhib 40, Mdm2 MdmX PPI 51*, T cruzi inh 3, Calb FLC 0, SKKanGAS inh 10, Beta apoptosis 5, Mdm2 MdmX conf 37 and Full FLuc ctr 82*.
Screening COc1ccccc1C(=O)NCCC(=O)NCCC12CC3CC(CC(C3)C1)C2 returned CSC inhib -3, Mdm2 MdmX PPI 8, T cruzi inh 2, Calb FLC -35, SKKanGAS inh 0 and Beta apoptosis 0.
`Cc1ccc(-n2[nH]c(C)c(/C=N/NC(=O)c3ccc([N+](=O)[O-])cc3)c2=O)c(C)c1` gave CSC inhib 36, Mdm2 MdmX PPI 53*, T cruzi inh -46, Calb FLC 103*, SKKanGAS inh 17 and Mdm2 MdmX conf 9.
Screening CC(O)[C@@H](NC(=O)C1CCC(CNC(=O)[C@H](Cc2ccccc2)NC(=O)OC(C)(C)C)CC1)C(=O)O (stereo not given in full) returned Mdm2 MdmX PPI 15, T cruzi inh -2, Calb FLC -10 and SKKanGAS inh 3.
`CCOc1ccc(NC(=NCc2ccc3c(c2)OCO3)SC2CC(=O)N(c3ccc(OCC)cc3)C2=O)cc1` (stereo not given) gave CSC inhib 22, Mdm2 MdmX PPI 66*, T cruzi inh 16, Calb FLC -1, SKKanGAS inh 2, Beta apoptosis 19, Mdm2 MdmX conf 63* and Full FLuc ctr 65*.
For COc1ccc(OC)c(NS(=O)(=O)c2ccc(N3CCCC3=O)cc2)c1 the results were CSC inhib 57, Mdm2 MdmX PPI 72*, T cruzi inh 2, Calb FLC -12, SKKanGAS inh 4, Beta apoptosis 15, Mdm2 MdmX conf 57* and Full FLuc ctr 83*.

Screening data (PubChem)
